Experimental data from ChEMBL document CHEMBL4138089, “Novel Imidazo[4,5-c][1,2,6]thiadiazine 2,2-dioxides as antiproliferative trypanosoma cruzi drugs: Computational screening from neural network, synthesis and in vivo biological properties” (Eur J Med Chem, 2017).
Calls of active or inactive are those of the source. The calls are words filed in the database; no cut-off is given here.

Key:
L929 = assay: Cytotoxicity against mouse NCTC-929 cells assessed as reduction in cell viability after 48 hrs by resazurin dye-based assay; conditions: L929, 48 h
How it was run: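 NCTC-929 fibroblasts, 15,000 cells/well in MEM, attached 3 h at 37°C/5% CO2, then compounds in fresh medium 48 h. Resazurin (2 mM stock in PBS, pH 7.0) added for 3 h more; fluorescence ex 535/em 590 nm. Growth and medium controls on each plate.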

Trypanosoma cruzi [1] = assay: Growth inhibition of Trypanosoma cruzi Tulahuen 2 epimastigotes at 25 uM after 5 days relative to control; type: functional; conditions: Tulahuen 2, 120 h, read-out: GI
Trypanosoma cruzi [2] = assay: Antitrypanosomal activity against Trypanosoma cruzi Tulahuen 2 epimastigotes after 5 days; type: functional, organism-based; conditions: Tulahuen 2, 120 h
[3] = Selectivity index, ratio of IC50 for mouse NCTC-929 cells to IC50 for Trypanosoma cruzi clone CL B5 epimastigotes; type: toxicity; conditions: read-out: Ratio IC50
J774 = assay: Cytotoxicity against mouse J774 cells assessed as reduction in cell viability after 48 hrs by MTT assay; type: cell-based; conditions: J774, 48 h
How it was run: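 J774 macrophages, 37°C, 5% CO2, 48 h with compounds in DMSO at 100, 200 and 400 μM. Viability from mitochondrial activity by MTT/formazan.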

Trypanosoma cruzi [4] = assay: Growth inhibition of Trypanosoma cruzi clone CL B5 epimastigotes at 25 uM after 72 hrs by beta-galactosidase reporter gene assay relative to control; type: functional; conditions: clone CL B5, 72 h, read-out: GI
[5] = target: Cruzipain (Trypanosoma cruzi) (UniProt P25779); assay: Inhibition of Trypanosoma cruzi cruzipain at 100 uM using Bz-Pro-Phe-Arg-p-NA as a chromogenic substrate preincubated for 10 mins followed by substrate addition measured for 5 mins by spectrophotometer relative to control
Cruzipain (Trypanosoma cruzi), sequence (P25779 123-467 limits assumed): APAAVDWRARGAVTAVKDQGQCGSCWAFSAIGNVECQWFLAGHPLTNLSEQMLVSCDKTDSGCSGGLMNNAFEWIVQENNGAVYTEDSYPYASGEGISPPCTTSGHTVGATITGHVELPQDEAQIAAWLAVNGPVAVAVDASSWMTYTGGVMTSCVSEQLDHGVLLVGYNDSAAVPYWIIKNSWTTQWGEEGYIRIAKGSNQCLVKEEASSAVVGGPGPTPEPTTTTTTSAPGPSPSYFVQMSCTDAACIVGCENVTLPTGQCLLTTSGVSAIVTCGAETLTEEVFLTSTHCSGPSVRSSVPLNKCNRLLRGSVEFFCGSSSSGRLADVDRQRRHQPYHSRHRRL
How it was run: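 Cruzipain preincubated 10 min at ambient temperature in 50 mM Tris-HCl pH 7.6 with 10 mM mercaptoethanol and 25, 50 or 100 μM inhibitor (DMSO). Bz-Pro-Phe-Arg-p-NA then added at 150 μM final, A410 followed for 5 min. Controls carry the same DMSO level and define 100% activity.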

Trypanosoma cruzi [6] = assay: Antitrypanosomal activity against Trypanosoma cruzi clone CL B5 epimastigotes at 25 uM after 72 hrs by beta-galactosidase reporter gene assay; type: functional, organism-based; conditions: clone CL B5, 72 h
[7] = Selectivity index, ratio of IC50 for mouse J774 cells to IC50 for Trypanosoma cruzi Tulahuen 2 epimastigotes; type: toxicity; conditions: J774 cells versus Trypanosoma cruzi Tulahuen 2 epimastigotes, read-out: Ratio IC50
Cruzipain = Cruzipain (Trypanosoma cruzi, UniProt P25779); assay: Inhibition of Trypanosoma cruzi cruzipain using Bz-Pro-Phe-Arg-p-NA as a chromogenic substrate preincubated for 10 mins followed by substrate addition measured for 5 mins by spectrophotometry
Cruzipain, sequence (P25779 whole entry): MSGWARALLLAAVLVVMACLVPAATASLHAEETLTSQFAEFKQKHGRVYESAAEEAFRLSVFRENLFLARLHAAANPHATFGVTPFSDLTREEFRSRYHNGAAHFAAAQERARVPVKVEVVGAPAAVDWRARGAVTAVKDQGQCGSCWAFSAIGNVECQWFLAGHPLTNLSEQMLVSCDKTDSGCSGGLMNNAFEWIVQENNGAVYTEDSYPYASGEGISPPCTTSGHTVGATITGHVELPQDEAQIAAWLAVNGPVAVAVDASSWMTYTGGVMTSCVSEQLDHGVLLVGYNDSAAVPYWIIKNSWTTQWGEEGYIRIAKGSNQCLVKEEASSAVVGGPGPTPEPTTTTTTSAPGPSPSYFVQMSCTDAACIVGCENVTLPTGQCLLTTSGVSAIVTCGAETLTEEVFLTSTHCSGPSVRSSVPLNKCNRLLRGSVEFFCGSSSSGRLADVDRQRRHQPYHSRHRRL
How it was run: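 Cruzipain preincubated 10 min at ambient temperature in 50 mM Tris-HCl pH 7.6 with 10 mM mercaptoethanol and 25, 50 or 100 μM inhibitor (DMSO). Controls carry the same DMSO level and define 100% activity.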

Salmonella typhimurium [8] = assay: Genotoxicity in Salmonella typhimurium TA98 up to 500 ug/plate in absence of mouse liver S9 fraction by Ames test; type: toxicity, organism-based; conditions: salmonella enterica subsp. enterica serovar typhimurium
How it was run: (§1)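 TA98 by direct plate incorporation on minimal glucose agar with Vogel-Bonner E; toxicity to the strain checked first. Compounds in DMSO, in triplicate, top dose 500 µg/plate; ± Aroclor-induced mouse liver S9 (500 µL). Positive controls 4-nitro-o-phenylenediamine 20.0 µg/plate (no S9), 2-aminofluorene 10.0 µg/plate (S9); DMSO negative. Manual revertant counts, mean of two experiments ±SD; mutagenic if ≥2× negative control at two consecutive doses.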

Salmonella typhimurium [9] = assay: Genotoxicity in Salmonella typhimurium TA98 up to 500 ug/plate in presence of mouse liver S9 fraction by Ames test; type: toxicity, organism-based; conditions: salmonella enterica subsp. enterica serovar typhimurium; how it was run: as §1
Mus musculus = assay: Antitrypanosomal activity against bloodstream forms of Trypanosoma cruzi Y infected in NMRI mouse assessed as decrease in number of blood trypomastigotes at 100 mg/kg, po administerd for 5 consecutive days starting from day 5 post infection measured from 4th day of treatment; type: functional, organism-based
Trypanosoma cruzi [10] = assay: Growth inhibition of Trypanosoma cruzi clone CL B5 amastigotes harboring lacZ derived from infected mouse NCTC-929 cells at 25 uM after 7 days by beta-galactosidase reporter gene assay relative to control; type: functional; conditions: clone CL B5, NCTC-929, 168 h, read-out: GI
How it was run: (§2)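 NCTC-929 fibroblasts seeded 10,000 cells/well in MEM, attached 2-3 h at 37°C, 5% CO2, then infected with NCTC-929-derived CL-B5 lacZ trypomastigotes (1:6 cells:parasites) for 24 h at 33°C. Washed in PBS, drug in DMSO added in fresh medium, 7 days at 33°C. CPRG (400 µM, pH 7.4, 3% Triton X-100) added, 3 h at 37°C, A595. PGIa computed against infected untreated wells after subtracting uninfected-cell background. IC50a derived from PGIa.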

Trypanosoma cruzi [11] = assay: Antitrypanosomal activity against Trypanosoma cruzi clone CL B5 amastigotes harboring lacZ infected in mouse NCTC-929 cells after 7 days by beta-galactosidase reporter gene assay; type: functional, organism-based; conditions: clone CL B5, NCTC-929, 168 h; how it was run: as §2
Trypanosoma cruzi [12] = assay: Antitrypanosomal activity against bloodstream forms of Trypanosoma cruzi Y infected in NMRI mouse assessed as mouse survival at 100 mg/kg, po administerd for 5 consecutive days starting from day 5 post infection; conditions: 720 h

| IC50 (Trypanosoma cruzi [2]) | Compound | inhibition of growth at 25 µM (Trypanosoma cruzi [1]) | inhibition of growth at 25 µM (Trypanosoma cruzi [4]) | selectivity ratio [7] | also measured |
| --- | --- | --- | --- | --- | --- |
| 11.5 µM | NC1=NS(=O)(=O)Nc2nc(CCc3ccccc3)[nH]c21 | 73.6% | 51.1% | > 34.8 | IC50 (L929): > 256 µM; selectivity ratio [3]: > 14.6; IC50 (J774): > 400 µM; inhibition [5]: 39%; IC50 (Trypanosoma cruzi [6]): 17.5 µM |
| 28.5 µM | CCc1nc2c([nH]1)C(N)=NS(=O)(=O)N2 | 43% | – | – | – |
| 12.7 to 16.2 µM | NC1=NS(=O)(=O)Nc2nc(Cc3ccccc3)[nH]c21 | 59.7% | 17.7% | > 31 | IC50 (Cruzipain): 23 µM; Activity (Salmonella typhimurium [8]): Non-Toxic; IC50 (Trypanosoma cruzi [6]): > 25 µM; Activity (Salmonella typhimurium [9]): Non-Toxic |
| > 25 µM | NC1=NS(=O)(=O)Nc2nc(-c3ccc([N+](=O)[O-])o3)[nH]c21 | 31.3% | – | – | – |
| – | CC1CS(=O)(=O)CCN1/N=C/c1ccc([N+](=O)[O-])o1 (stereo unspecified) [NIFURTIMOX] | – | 82.2% | 41 | IC50 (L929): > 256 µM; selectivity ratio [3]: > 71.1; inhibition of growth at 25 µM (Trypanosoma cruzi [10]): 100%; IC50 (Trypanosoma cruzi [11]): < 0.5 µM |
| 29.5 µM | NC1=NS(=O)(=O)N(Cc2ccccc2)c2nc(-c3ccccc3)[nH]c21 | 41.6% | – | – | – |
| 16.7 µM | CN1c2nc(-c3ccccc3)[nH]c2C(N)=NS1(=O)=O | 58% | 11.3% | 7.7 | IC50 (J774): 128 µM; Activity (Salmonella typhimurium [8]): Non-Toxic; inhibition [5]: 27.4%; IC50 (Trypanosoma cruzi [6]): > 25 µM; Activity (Salmonella typhimurium [9]): Non-Toxic |
| 7 µM | NC1=NS(=O)(=O)N(Cc2ccc(Cl)cc2)c2nc(-c3ccccc3F)[nH]c21 | 86.3% | 42.1% | < 14.2 | IC50 (Cruzipain): 86 µM; IC50 (J774): < 100 µM; IC50 (Trypanosoma cruzi [6]): > 25 µM |
| > 25 µM | Cc1nc2c([nH]1)C(N)=NS(=O)(=O)N2 | 38.7% | – | – | – |
| > 25 µM | NC1=NS(=O)(=O)N(Cc2ccc(Cl)cc2)c2nc(C3CCCCC3)[nH]c21 | 0% | – | – | – |
| > 25 µM | NC1=NS(=O)(=O)Nc2[nH]c(-c3ccccc3)nc21 | 39.6% | – | – | – |
| 20.3 µM | NC1=NS(=O)(=O)Nc2nc(C3CCOC3)[nH]c21 (stereo unspecified) | 56.4% | – | – | – |
| 28.5 µM | CN(C)c1ccc(-c2nc3c([nH]2)C(N)=NS(=O)(=O)N3)cc1 | 42.8% | – | – | – |
| 28.9 µM | NC1=NS(=O)(=O)Nc2nc(C3CCCC3)[nH]c21 | 42.2% | – | – | – |
| 26.2 µM | CN1c2nc(-c3ccsc3)[nH]c2C(N)=NS1(=O)=O | 46.3% | – | – | – |
| 22.2 µM | NC1=NS(=O)(=O)Nc2nc(-c3ccsc3)[nH]c21 | 51.3% | – | – | – |
| 28.7 µM | NC1=NS(=O)(=O)N(Cc2ccccc2)c2nc(C3CCCCC3)n(Cc3ccccc3)c21 | 45.7% | – | – | – |
| – | O=C(Cn1ccnc1[N+](=O)[O-])NCc1ccccc1 [BENZNIDAZOLE] | – | 49% | – | IC50 (L929): > 256 µM; selectivity ratio [3]: > 9.4; inhibition of growth at 25 µM (Trypanosoma cruzi [10]): 100%; IC50 (Trypanosoma cruzi [11]): 0.8 µM |
| > 25 µM | NC1=NS(=O)(=O)Nc2nc(-c3cccnc3)[nH]c21 | 37.5% | – | – | – |
| 20.2 µM | NC1=NS(=O)(=O)Nc2nc(-c3ccccc3F)[nH]c21 | 57.8% | – | – | – |

| Compound | IC50 (Trypanosoma cruzi [2]) | inhibition of growth at 25 µM (Trypanosoma cruzi [1]) | inhibition of growth at 25 µM (Trypanosoma cruzi [4]) | selectivity ratio [7] | also measured |
| --- | --- | --- | --- | --- | --- |
| NC1=NS(=O)(=O)Nc2nc(C3CCCCC3)[nH]c21 | 12.7 to 16.2 µM | 72.3% | 54.8% | > 25 | Activity (Mus musculus): inactive; IC50 (L929): > 256 µM; IC50 (Cruzipain): 12 µM; selectivity ratio [3]: > 102; inhibition of growth at 25 µM (Trypanosoma cruzi [10]): 0%; IC50 (Trypanosoma cruzi [6]): 2.5 µM |
| NC1=NS(=O)(=O)N(Cc2ccccc2)c2nc(-c3ccccc3)n(Cc3ccccc3)c21 | 4.5 µM | 100% | 60.8% | 22 | Activity (Mus musculus): Active; IC50 (L929): < 64 µM; IC50 (Cruzipain): 81 µM; selectivity ratio [3]: < 17.8; survival at 100 mg/kg (Trypanosoma cruzi [12]): 87.5%; IC50 (J774): 100 µM; Activity (Salmonella typhimurium [8]): Non-Toxic; inhibition of growth at 25 µM (Trypanosoma cruzi [10]): 90.2%; IC50 (Trypanosoma cruzi [6]): 3.6 µM; Activity (Salmonella typhimurium [9]): Non-Toxic |
